From ChEMBL document CHEMBL2439972, “Synthesis, pharmacological and structural characterization, and thermodynamic aspects of GluA2-positive allosteric modulators with a 3,4-dihydro-2H-1,2,4-benzothiadiazine 1,1-dioxide scaffold” (J Med Chem, 2013) come the findings set out here.

Where only a bound is given, the exact number is not on record here.

Assay [1] deals with Glutamate receptor 2 (Rattus norvegicus) (UniProt P19491). Description: Positive allosteric modulation of GluA2 receptor in rat embryonic cortex neuron assessed as concentration required to 2 fold increase of AMPA-induced membrane depolarization by fluorescence assay. A digest of the protocol: (§1)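 Rat E16 cortical cells cultured 18 days (37 °C, 5% CO2) were loaded with membrane-potential dye for 1 h at room temperature and read on an imaging plate reader. After a 10 s baseline, AMPA (300 μM) was added for 3 min, then compound plus AMPA for 3 min. Signal was averaged over the last 15 s, as area under the curve. Outputs: EC2× (2-fold increase), EC50, Emax relative to AMPA alone (×1). Mean ± SEM (n).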

In assay [2] the target is T1, Glutamate receptor 2 (Rattus norvegicus, UniProt P19491). Description: Positive allosteric modulation of GluA2 receptor in rat embryonic cortex neuron assessed as increase of AMPA-induced membrane depolarization by fluorescence assay. A digest of the protocol:
as §1

In assay [3] the target is Glutamate receptor 2 (Rattus norvegicus) (UniProt P19491). Description: Positive allosteric modulation of GluA2 receptor in rat embryonic cortex neuron assessed as increase of AMPA-induced membrane depolarization by fluorescence assay relative to AMPA. A digest of the protocol: as §1
A short description of assay [4]: Binding affinity to rat LBD of GluA2 receptor L483Y and N754S mutant at 243 uM by isothermal titration calorimetry analysis.
The target of assay [5] is T1, Glutamate receptor 2. Description: Positive allosteric modulation of GluA2 receptor in rat embryonic cortex neuron assessed as increase of AMPA-induced membrane depolarization by FLIPR assay. A digest of the protocol:
(§2)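 FLIPR version of the membrane-potential dye assay on primary rat embryonic cortical neurons, same principle on a different plate reader. Measures depolarization evoked by 300 μM AMPA. Outputs: EC2× (modulator concentration doubling the AMPA response), EC50, Emax normalized to the AMPA response (×1).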

The target in assay [6] is Glutamate receptor 2 (Rattus norvegicus) (UniProt P19491). Description: Positive allosteric modulation of GluA2 receptor in rat embryonic cortex neuron assessed as increase of AMPA-induced membrane depolarization by FLIPR assay relative to AMPA. A digest of the protocol:
as §2

The target is the same in assay [7]. Nature of the assay: Positive allosteric modulation of GluA2 receptor in rat embryonic cortex neuron assessed as concentration required to 2 fold increase of AMPA-induced membrane depolarization by FLIPR assay. Put shortly:
as §2

The nature of assay [8]: Positive allosteric modulation of GluA2 receptor (unknown origin) expressed in Xenopus laevis oocytes assessed as concentration required to 2 fold increase of AMPA-induced membrane depolarization by voltage clamp assay. Conditions: Oocyte.

T1 sequence (P19491 whole entry): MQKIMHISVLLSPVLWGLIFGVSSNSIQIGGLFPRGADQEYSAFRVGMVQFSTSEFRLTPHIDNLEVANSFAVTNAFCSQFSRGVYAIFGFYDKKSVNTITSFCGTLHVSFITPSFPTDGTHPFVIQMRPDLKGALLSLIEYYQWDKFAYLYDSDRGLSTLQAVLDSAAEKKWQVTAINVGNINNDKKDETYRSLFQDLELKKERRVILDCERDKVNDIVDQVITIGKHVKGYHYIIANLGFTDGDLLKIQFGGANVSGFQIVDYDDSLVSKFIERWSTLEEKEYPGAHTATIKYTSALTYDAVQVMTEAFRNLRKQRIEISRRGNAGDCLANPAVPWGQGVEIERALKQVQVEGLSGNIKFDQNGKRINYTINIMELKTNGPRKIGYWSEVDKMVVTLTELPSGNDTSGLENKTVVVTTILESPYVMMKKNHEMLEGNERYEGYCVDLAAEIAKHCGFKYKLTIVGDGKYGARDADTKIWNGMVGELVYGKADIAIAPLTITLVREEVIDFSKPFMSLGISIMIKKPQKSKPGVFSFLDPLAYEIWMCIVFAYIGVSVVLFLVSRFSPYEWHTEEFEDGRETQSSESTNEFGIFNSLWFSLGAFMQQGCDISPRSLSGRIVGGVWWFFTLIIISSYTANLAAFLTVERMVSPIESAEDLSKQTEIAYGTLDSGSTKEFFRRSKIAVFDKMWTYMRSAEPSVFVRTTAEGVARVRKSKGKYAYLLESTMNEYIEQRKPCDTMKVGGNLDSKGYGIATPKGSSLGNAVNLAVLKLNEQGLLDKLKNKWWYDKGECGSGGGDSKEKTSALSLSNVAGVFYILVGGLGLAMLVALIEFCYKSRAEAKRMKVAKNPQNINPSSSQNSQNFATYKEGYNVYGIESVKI
Glutamate receptor 2 (Rattus norvegicus), sequence (P19491 whole entry, the tested form may be a part): as the sequence (P19491 whole entry) above

Regarding `O=S1(=O)NCN(C2CC2)c2ccccc21`, the Activity in assay [1] is 0.73 µM. For the same molecule, at Glutamate receptor 2 [2], the EC50 was determined as 4.17 µM. For the same molecule, the fold change (FC) in assay [3] turned out to be 8.5.
With `O=S1(=O)NCN(C2CC2)c2ccc(F)cc21`, the Activity in assay [1] stood at 0.27 µM. In addition, the EC50 at Glutamate receptor 2 [2] came to 0.9 µM. In addition, in assay [4], the Kd was found to be 0.35 µM. Besides, in assay [3], the fold change (FC) turned out to be 15.
Consider `O=S1(=O)NCN(C2CC2)c2ccc(Br)cc21`, for which the Activity in assay [1] came out at 1.27 µM. Moreover, the 50% effective concentration (EC50) on Glutamate receptor 2 [2] was 4.83 µM. Moreover, the fold change (FC) in assay [3] amounted to 9.3.
As for `Cc1ccc2c(c1)S(=O)(=O)NCN2C1CC1`, in assay [1], the Activity was determined as 5.13 µM. In assay [3], the fold change (FC) was 8.7.
Regarding `O=S1(=O)NCN(C2CC2)c2ccc(C(F)(F)F)cc21`, the Activity in assay [1] was greater than 100 µM.
As for `O=[N+]([O-])c1ccc2c(c1)S(=O)(=O)NCN2C1CC1`, the EC50 on Glutamate receptor 2 [5] amounted to 22.5 µM. For the same molecule, in assay [6], the fold change (FC) was 7. Further, the Activity in assay [7] stood at 14 µM.
Regarding `O=S1(=O)NCN(C2CC2)c2ccc(Cl)cc21`, the Activity in assay [1] was determined as 0.75 µM; in assay [8], 0.8 µM. In addition, at Glutamate receptor 2 [2], the concentration giving a half-maximal response (EC50) came to 3.13 µM. Besides, the fold change (FC) in assay [3] is 10.9.
On to `N#Cc1ccc2c(c1)S(=O)(=O)NCN2C1CC1`, for which the Activity in assay [1] came to 0.47 µM. Further, the 50% effective concentration (EC50) at Glutamate receptor 2 [2] came to 2.5 µM. In addition, in assay [3], the fold change (FC) is 9.2.
